For data set [1] the following is noted: cited from earlier work.
For data set [2] the following is noted: no reference given, cited from earlier work.
Data set [3] concerns c-Met-dependent non-small cell lung cancer (NSCLC) and other tumor models. Particulars: SCC244 at 10 mg/kg; cited from earlier work.
The format of data set [4] is in vivo, human. The method in brief: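 Three-period crossover in 18 healthy males aged 18–45 y with a 14-day washout. Dosing was fasted, or within 30 min of starting a high-fat/high-calorie or low-fat meal, with 240 mL water and no food for ≥4 h. EDTA plasma was sampled 0–168 h and assayed by LC-MS/MS (MRM, d6 internal standard). NCA gave parameters; log-transformed values were fitted by mixed-effects model for geometric mean ratios with 90% CI.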

A short description of a further data set: Safety evaluation. It is filed as in vivo, human. Particulars: single oral 300 mg. The method in brief: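 Each of the three dosing periods had 8 days of post-dose follow-up. Monitoring covered physical examination, vital signs, 12-lead ECG, haematology, urinalysis, biochemistry, coagulation and adverse events. Vital signs and ECG were taken within 1 h pre-dose, at 3 h ±30 min post-dose, and daily at other visits. Adverse events were graded by NCI CTCAE v5.0. All 18 dosed subjects formed the safety set.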

Where [5] appears, read: single oral 300 mg, fasting, n=18.
The mark [6] stands for this setting: single oral 300 mg, high-fat meal, n=17.
Where [7] appears, read: single oral 300 mg, low-fat meal, n=18.
The mark [8] stands for this setting: single oral 300 mg, n=17, bioavailability analysis set.

Where “and” joins values, the source holds several entries; their conditions need not be identical. Identical values can stand only once. Like-named read-outs stand apart in the source and are kept apart here.

With `CCCS(=O)(=O)Nc1ccc(F)c(C(=O)c2c[nH]c3ncc(-c4ccc(Cl)cc4)cc23)c1F` [vemurafenib], the “Effect of high-fat meal (increase)” value in data set [1] (960mg single dose) is 3.7 fold.
`COc1cc2c(Nc3ccc(Br)cc3F)ncnc2cc1OCC1CCN(C)CC1` [vandetanib]: the “Effect of food on bioavailability” value in data set [1] is given as “unaffected by food”.
Broadly, the Tmax is the time from dosing to the highest level. As a reminder, the AUC(0-inf) is the area under the concentration-time curve extrapolated to infinity. A high value points to high exposure. Broadly, the AUC(0-t) is exposure summed from dosing to a finite time, without extrapolation to infinity. As usually defined, the Cmax is the maximum level reached in the sampled fluid or tissue. For orientation: half-life means the time in which the quantity being followed falls by half. As for `Cn1cc(-c2cnc3cnn(S(=O)(=O)c4cnc5ccc(-c6cnn(C)c6)cn45)c3c2)cn1` [SCC244], the Solubility in water entry in data set [2] is on record as “practically insoluble in water”. The “Biopharmaceutics Classification System (BCS) class” value in data set [2] (poor aqueous solubility but sufficient permeability) is “Class II”. Besides, in data set [2] (weak base drug), the “Solubility versus pH” value is recorded as “declines greatly when the pH is higher than 1.2”. Besides, in data set [3], the “Efficacy compared with capmatinib and crizotinib” value was “comparable with that of capmatinib at 15 mg/kg and crizotinib at 50 mg/kg”. The time of peak concentration (Tmax) in data set [4] (male, human, plasma, po, 300 mg) was determined as 4 h. Besides, the total exposure AUC(0-inf) in data set [4] (male, human, plasma, po, 300 mg, AUC0-inf (geometric mean), single oral 300 mg, fasting, n=17, bioavailability analysis set) is 25300 ng·h/mL; in data set [4] (male, human, plasma, po, 300 mg, AUC0-inf (geometric mean), single oral 300 mg, high-fat meal, n=17, bioavailability analysis set), 59700 ng·h/mL; in data set [4] (male, human, plasma, po, 300 mg, AUC0-inf (geometric mean), single oral 300 mg, low-fat meal, n=17, bioavailability analysis set), 55300 ng·h/mL; in data set [4] (male, human, plasma, po, 300 mg, AUC0-inf, mean (SD), single oral 300 mg, fasting, n=18) it was 27700 ng·h/mL; in data set [4] (male, human, plasma, po, 300 mg, AUC0-inf, mean (SD), single oral 300 mg, high-fat meal, n=17), 65100 ng·h/mL; in data set [4] (male, human, plasma, po, 300 mg, AUC0-inf, mean (SD), single oral 300 mg, low-fat meal, n=18), 60500 ng·h/mL. For the same compound, the AUC(0-t) in data set [4] (male, human, plasma, po, 300 mg, AUC0-t (geometric mean), single oral 300 mg, fasting, n=17, bioavailability analysis set) worked out at 24800 ng·h/mL; in data set [4] (male, human, plasma, po, 300 mg, AUC0-t (geometric mean), single oral 300 mg, high-fat meal, n=17, bioavailability analysis set), 58900 ng·h/mL; in data set [4] (male, human, plasma, po, 300 mg, AUC0-t (geometric mean), single oral 300 mg, low-fat meal, n=17, bioavailability analysis set), 54300 ng·h/mL; in data set [4] (male, human, plasma, po, 300 mg, AUC0-t, mean (SD), single oral 300 mg, fasting, n=18), 27200 ng·h/mL; in data set [4] (male, human, plasma, po, 300 mg, AUC0-t, mean (SD), single oral 300 mg, high-fat meal, n=17), 64100 ng·h/mL; in data set [4] (male, human, plasma, po, 300 mg, AUC0-t, mean (SD), single oral 300 mg, low-fat meal, n=18), 59600 ng·h/mL. The Cmax in data set [4] (male, human, plasma, po, 300 mg, Cmax (geometric mean), single oral 300 mg, fasting, n=17, bioavailability analysis set) turned out to be 824 ng/mL; in data set [4] (male, human, plasma, po, 300 mg, Cmax (geometric mean), single oral 300 mg, high-fat meal, n=17, bioavailability analysis set), 1610 ng/mL; in data set [4] (male, human, plasma, po, 300 mg, Cmax (geometric mean), single oral 300 mg, low-fat meal, n=17, bioavailability analysis set), 1600 ng/mL; in data set [4] (male, human, plasma, po, 300 mg, Cmax, mean (SD), single oral 300 mg, fasting, n=18) it was 869 ng/mL; in data set [4] (male, human, plasma, po, 300 mg, Cmax, mean (SD), single oral 300 mg, high-fat meal, n=17) it was 1730 ng/mL; in data set [4] (male, human, plasma, po, 300 mg, Cmax, mean (SD), single oral 300 mg, low-fat meal, n=18), 1750 ng/mL. Moreover, the half-life in data set [4] (male, human, plasma, po, 300 mg, Mean t1/2 under different meal conditions, single oral 300 mg, low-fat meal, high-fat meal and fasted groups) was 24.7 to 26.1 h; in data set [4] (male, human, plasma, po, 300 mg, t1/2, mean (SD), single oral 300 mg, fasting, n=18), 26.1 h; in data set [4] (male, human, plasma, po, 300 mg, t1/2, mean (SD), single oral 300 mg, high-fat meal, n=17) it was 24.7 h; in data set [4] (male, human, plasma, po, 300 mg, t1/2, mean (SD), single oral 300 mg, low-fat meal, n=18) it was 25.6 h. For the same compound, the “%CV (AUC0-inf), inter-subject variability” value in data set [4] (setting [5]) came out at 44.0%; in data set [4] (setting [6]), 35.3%; in data set [4] (setting [7]) it was 31.6%. Besides, the “%CV (AUC0-t), inter-subject variability” value in data set [4] (setting [5]) is recorded as 44.2%; in data set [4] (setting [6]), 34.8%; in data set [4] (setting [7]) it was 31.5%. In addition, the “%CV (Cmax), inter-subject variability” value in data set [4] (setting [5]) is 34.3%; in data set [4] (setting [6]), 30.5%; in data set [4] (setting [7]), 30.2%. In addition, the “CL/F, mean (SD)” value in data set [4] (setting [5]) was 12.8 (5.5) L/h; in data set [4] (setting [6]), 5.7 L/h and 5.7 (4.2) L/h; in data set [4] (setting [7]), 6.3 L/h and 6.3 (5.8) L/h. Besides, the “Tmax, median (range)” value in data set [4] (setting [6]) is on record as 4.0 (2.0–12.0) h; in data set [4] (setting [7]), 4.0 (2.0–8.0) h. Also, the “AUC0-inf geometric mean ratio (90% CI) of high-fat meal vs fasting” value in data set [4] (setting [8]) is recorded as 235.9% (207.5–268.3%). Besides, the “AUC0-inf geometric mean ratio (90% CI) of low-fat meal vs fasting” value in data set [4] (setting [8]) is listed as 218.3% (192.0–248.3%). Also, the “AUC0-t geometric mean ratio (90% CI) of high-fat meal vs fasting” value in data set [4] (setting [8]) was 237.4% (208.7–270.0%). Besides, the “AUC0-t geometric mean ratio (90% CI) of low-fat meal vs fasting” value in data set [4] (setting [8]) is 219.2% (192.7–249.3%). In addition, the “Cmax geometric mean ratio (90% CI) of high-fat meal vs fasting” value in data set [4] (setting [8]) is 194.8% (174.3–217.7%). Also, the “Cmax geometric mean ratio (90% CI) of low-fat meal vs fasting” value in data set [4] (setting [8]) is on record as 194.6% (174.1–217.5%). For the same compound, the “Other tolerability assessments (laboratory parameters, vital signs, physical examination, 12-lead ECGs)” value in “Safety evaluation” (all meal conditions) is “No clinically significant abnormalities”. In addition, the “SAEs or AEs leading to permanent discontinuation” value in “Safety evaluation” (all meal conditions) is recorded as “No SAEs or AEs leading to permanent discontinuation were reported”. Besides, the “Incidence of AEs (subjects with any AE)” value came to 66.7% in the data set “Safety evaluation” (fasted, 12/18 subjects); 70.6% in “Safety evaluation” (high-fat meal, 12/17 subjects); 83.3% in “Safety evaluation” (low-fat meal, 15/18 subjects). Besides, the “Incidence of AE blood fibrinogen decreased” value was 16.7% (3) in the data set “Safety evaluation” (fasting, n=18); 23.5% (4) in the data set “Safety evaluation” (high-fat meal, n=17); 27.8% (5) in “Safety evaluation” (low-fat meal, n=18). Besides, the “Incidence of AE dizziness” value is recorded as 16.7% (3) in the data set “Safety evaluation” (fasting, n=18); 0% (0) in the data set “Safety evaluation” (high-fat meal, n=17); 11.1% (2) in the data set “Safety evaluation” (low-fat meal, n=18). For the same compound, the “Incidence of AE head discomfort” value is 5.6% (1) in the data set “Safety evaluation” (fasting, n=18); 11.8% (2) in the data set “Safety evaluation” (high-fat meal, n=17); 11.1% (2) in “Safety evaluation” (low-fat meal, n=18). For the same compound, the “Incidence of AE headache” value in “Safety evaluation” (fasting, n=18) is on record as 27.8% (5); in “Safety evaluation” (high-fat meal, n=17), 47.1% (8); in the data set “Safety evaluation” (low-fat meal, n=18) it was 44.4% (8). Besides, the “Incidence of AE protein urine presence” value in the data set “Safety evaluation” (fasting, n=18) was 16.7% (3); in the data set “Safety evaluation” (high-fat meal, n=17), 0% (0); in “Safety evaluation” (low-fat meal, n=18), 5.6% (1). Also, the “Subjects with a CTCAE grade 2 AE (headache); all other AEs grade 1” value in “Safety evaluation” (low-fat meal) stood at 1 subject.
For the compound `CS(=O)(=O)CCNCc1ccc(-c2ccc3ncnc(Nc4ccc(OCc5cccc(F)c5)c(Cl)c4)c3c2)o1` [Lapatinib], in data set [1], the “Bioavailability increase with a high-fat meal” value was 161% and the “Bioavailability increase with a low-fat meal” value is 80%.
With `C[C@@H](Oc1cc(-c2cnn(C3CCNCC3)c2)cnc1N)c1c(Cl)ccc(F)c1Cl` [crizotinib], the “Effect of food on bioavailability” value in data set [1] is listed as “unaffected by food”.
`CNC(=O)c1cc(Oc2ccc(NC(=O)Nc3ccc(Cl)c(C(F)(F)F)c3)c(F)c2)ccn1` [regorafenib]: in data set [1], the “Bioavailability increase with a high-fat meal” value is reported as 48% and the “Bioavailability increase with a low-fat meal” value was 36%.

These data come from publication PMC10013581 (Drug Design, Development and Therapy, 2023).
